Experimental data from ChEMBL document CHEMBL3784970, “Synthesis and molecular docking of N'-arylidene-5-(4-chlorophenyl)-1-(3,4-dichlorophenyl)-4-methyl-1H-pyrazole-3-carbohydrazides as novel hypoglycemic and antioxidant dual agents” (Bioorg Med Chem, 2016).
One block for each compound: values may come before it. Active and inactive are the calls of the source. No cut-off for these calls is given here.

Columns and labels:
[1] = Antioxidant activity assessed as DPPH radical scavenging activity incubated for 20 mins; format: physicochemical
Method in brief: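 DPPH (100 μM in ethanol) was mixed with sample at different concentrations and incubated 20 min at room temperature in the dark, then A517 was read. % scavenging was calculated against a water control. IC was reported as mean ± SEM, n = 3.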

[2] = Antioxidant activity assessed as DPPH radical scavenging activity at 1 uM incubated for 20 mins; format: physicochemical
[3] = Antioxidant activity assessed as DPPH radical scavenging activity at 10 uM incubated for 20 mins; format: physicochemical
[4] = Antioxidant activity assessed as DPPH radical scavenging activity at 100 uM incubated for 20 mins; format: physicochemical
Rattus norvegicus [5] = experiment: Antidiabetic activity in streptozotocin/nicotinamide-induced Wistar rat model of diabetes assessed as plasma glucose variation at 50 mg/kg, ig measured at 1 hr post dose by glucometric analysis (reference value: 17 +/- 8%); format: functional
Rattus norvegicus [6] = experiment: Antidiabetic activity in streptozotocin/nicotinamide-induced Wistar rat model of diabetes assessed as plasma glucose variation at 50 mg/kg, ig measured at 3 hrs post dose by glucometric analysis (reference value: -13 +/- 10%); format: functional
Rattus norvegicus [7] = experiment: Antidiabetic activity in streptozotocin/nicotinamide-induced Wistar rat model of diabetes assessed as plasma glucose variation at 50 mg/kg, ig measured at 5 hrs post dose by glucometric analysis (reference value: -2 +/- 6%); format: functional
Rattus norvegicus [8] = experiment: Antidiabetic activity in streptozotocin/nicotinamide-induced Wistar rat model of diabetes assessed as plasma glucose variation at 50 mg/kg, ig measured at 7 hrs post dose by glucometric analysis (reference value: -5 +/- 8%); format: functional
Rattus norvegicus [9] = experiment: Antidiabetic activity in streptozotocin/nicotinamide-induced Wistar rat model of diabetes assessed as plasma glucose reduction at 50 mg/kg, ig measured at 1 to 7 hrs post dose by glucometric analysis; format: functional, organism-based

IC50 [1]: 10.9 µM
Compound: Cc1c(C)c2c(c(C)c1O)CC[C@@](C)(CCC[C@H](C)CCC[C@H](C)CCCC(C)C)O2 [ALPHA-TOCOPHEROL]

Activity [2]: 2.65%
Activity [3]: 23.29%
Activity [4]: 90.61%
IC50 [1]: 35.8 µM
Compound: COc1cc(/C=C/C(=O)O)cc(OC)c1O [SINAPINATE]

Compound: COc1ccc(Cl)cc1C(=O)NCCc1ccc(S(=O)(=O)NC(=O)NC2CCCCC2)cc1 [GLYBURIDE]
Activity (Rattus norvegicus [5]): -4%
Activity (Rattus norvegicus [6]): -31%
Activity (Rattus norvegicus [7]): -31%
Activity (Rattus norvegicus [8]): -31%

Activity [2]: 3.06%
Activity [3]: 14.52%
Activity [4]: 78.73%
IC50 [1]: 47.7 µM
Compound: COc1cc(/C=C/C(=O)O)ccc1O [FERULATE]

Compound: O=c1c(O)c(-c2ccc(O)c(O)c2)oc2cc(O)cc(O)c12 [QUERCETIN]
IC50 [1]: 31.7 µM

Compound: COc1cc(/C=N/NC(=O)c2nn(-c3ccc(Cl)c(Cl)c3)c(-c3ccc(Cl)cc3)c2C)ccc1O
Activity (Rattus norvegicus [9]): Active

Compound: Cc1c(C(=O)NN2CCCCC2)nn(-c2ccc(Cl)cc2Cl)c1-c1ccc(Cl)cc1 [RIMONABANT]
Activity (Rattus norvegicus [5]): -30%
Activity (Rattus norvegicus [6]): -21%
Activity (Rattus norvegicus [7]): -30%
Activity (Rattus norvegicus [8]): -39%
